# Laboratory results published in ChEMBL document CHEMBL1142492 (J Med Chem, 2008).
# Key:
# [1] = target: SRSF protein kinase 3 (Homo sapiens) (UniProt Q9UPE1); test: Inhibition of SRPK3 at 3 uM
# [2] = target: Tyrosine-protein kinase Tec (Homo sapiens) (UniProt P42680); test: Inhibition of TEC at 3 uM
# [3] = target: Vascular endothelial growth factor receptor 2 (Homo sapiens) (UniProt P35968); test: Inhibition of VEGFR2 at 3 uM
# [4] = system: Epidermal growth factor receptor (Homo sapiens), P00533 [L858R]; test: Inhibition of EGFR L858R mutant at 3 uM; assay type: protein assay
# Outline: (§1)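 Single-concentration kinase panel scoring: each value is the percentage of enzyme activity remaining relative to a DMSO-only control. An activity statistically indistinct from DMSO control was scored "no hit".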
# [5] = target: Tyrosine-protein kinase Fyn (Homo sapiens) (UniProt P06241); test: Inhibition of FYN at 3 uM; outline: as §1
# [6] = target: Inhibitor of nuclear factor kappa-B kinase subunit epsilon (Homo sapiens) (UniProt Q14164); test: Inhibition of IKK-epsilon at 3 uM
# [7] = target: Insulin receptor-related protein (Homo sapiens) (UniProt P14616); test: Inhibition of INSRR at 3 uM
# [8] = target: Mitogen-activated protein kinase kinase kinase kinase 3 (Homo sapiens) (UniProt Q8IVH8); test: Inhibition of MAP4K3 at 3 uM
# Mitogen-activated protein kinase kinase kinase kinase 3 (Homo sapiens), sequence (Q8IVH8 whole entry): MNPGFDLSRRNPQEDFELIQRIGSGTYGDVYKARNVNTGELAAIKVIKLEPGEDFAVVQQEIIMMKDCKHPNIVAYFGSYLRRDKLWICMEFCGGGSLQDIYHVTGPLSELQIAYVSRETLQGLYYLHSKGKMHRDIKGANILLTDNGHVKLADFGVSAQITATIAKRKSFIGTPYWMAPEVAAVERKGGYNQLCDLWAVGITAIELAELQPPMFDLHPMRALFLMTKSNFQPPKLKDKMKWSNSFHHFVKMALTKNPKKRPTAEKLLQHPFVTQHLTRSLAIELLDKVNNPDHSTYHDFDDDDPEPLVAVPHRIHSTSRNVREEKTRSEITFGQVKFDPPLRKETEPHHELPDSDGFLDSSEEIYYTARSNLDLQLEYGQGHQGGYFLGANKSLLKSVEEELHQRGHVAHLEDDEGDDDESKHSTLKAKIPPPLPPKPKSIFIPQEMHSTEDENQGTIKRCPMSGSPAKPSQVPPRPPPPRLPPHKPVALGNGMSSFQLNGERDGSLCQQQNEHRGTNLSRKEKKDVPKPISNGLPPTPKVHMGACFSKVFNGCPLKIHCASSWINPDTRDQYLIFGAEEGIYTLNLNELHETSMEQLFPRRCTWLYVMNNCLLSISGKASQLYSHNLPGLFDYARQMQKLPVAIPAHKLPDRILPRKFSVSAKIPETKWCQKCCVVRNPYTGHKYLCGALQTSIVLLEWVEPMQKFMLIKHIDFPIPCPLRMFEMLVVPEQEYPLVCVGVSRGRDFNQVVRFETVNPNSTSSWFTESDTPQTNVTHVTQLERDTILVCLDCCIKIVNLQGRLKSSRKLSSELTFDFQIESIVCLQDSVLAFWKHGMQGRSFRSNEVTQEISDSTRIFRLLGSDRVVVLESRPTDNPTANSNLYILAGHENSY
# [9] = target: Tyrosine-protein kinase Mer (Homo sapiens) (UniProt Q12866); test: Inhibition of MERTK at 3 uM
# [10] = target: MAP kinase-interacting serine/threonine-protein kinase 1 (Homo sapiens) (UniProt Q9BUB5); test: Inhibition of MKNK1 at 3 uM
# [11] = target: Mitogen-activated protein kinase kinase kinase 10 (Homo sapiens) (UniProt Q02779); test: Inhibition of MLK2 at 3 uM
# [12] = target: Muscle, skeletal receptor tyrosine-protein kinase (Homo sapiens) (UniProt O15146); test: Inhibition of MUSK at 3 uM
# Muscle, skeletal receptor tyrosine-protein kinase (Homo sapiens), sequence (O15146 whole entry): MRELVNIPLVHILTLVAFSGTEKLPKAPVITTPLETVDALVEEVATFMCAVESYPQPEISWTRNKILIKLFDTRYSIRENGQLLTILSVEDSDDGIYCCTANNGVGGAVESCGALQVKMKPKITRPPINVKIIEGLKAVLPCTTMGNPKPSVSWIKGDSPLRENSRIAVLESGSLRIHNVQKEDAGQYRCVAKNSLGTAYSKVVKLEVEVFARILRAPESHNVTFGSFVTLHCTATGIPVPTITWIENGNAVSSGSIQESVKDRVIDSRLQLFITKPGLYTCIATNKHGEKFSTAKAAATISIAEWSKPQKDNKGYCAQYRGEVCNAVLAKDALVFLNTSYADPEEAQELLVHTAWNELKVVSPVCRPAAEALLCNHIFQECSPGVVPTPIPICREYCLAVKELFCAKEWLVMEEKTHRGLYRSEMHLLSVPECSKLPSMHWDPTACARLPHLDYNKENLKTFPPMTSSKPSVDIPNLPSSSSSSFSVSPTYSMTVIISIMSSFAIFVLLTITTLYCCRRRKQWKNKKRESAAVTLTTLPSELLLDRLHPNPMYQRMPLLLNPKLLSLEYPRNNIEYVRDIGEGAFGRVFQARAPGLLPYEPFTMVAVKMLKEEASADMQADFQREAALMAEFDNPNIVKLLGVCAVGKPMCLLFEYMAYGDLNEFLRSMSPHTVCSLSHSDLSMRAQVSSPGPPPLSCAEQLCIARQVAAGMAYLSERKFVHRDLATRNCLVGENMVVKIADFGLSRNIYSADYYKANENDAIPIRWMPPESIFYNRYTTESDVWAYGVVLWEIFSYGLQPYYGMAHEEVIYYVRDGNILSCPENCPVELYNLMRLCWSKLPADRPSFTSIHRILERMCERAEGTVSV
# [13] = target: Serine/threonine-protein kinase Nek1 (Homo sapiens) (UniProt Q96PY6); test: Inhibition of NEK1 at 3 uM
# [14] = target: Serine/threonine-protein kinase Nek5 (Homo sapiens) (UniProt Q6P3R8); test: Inhibition of NEK5 at 3 uM
# [15] = target: Cyclin-dependent kinase 17 (Homo sapiens) (UniProt Q00537); test: Inhibition of PCTK2 at 3 uM
# [16] = target: Serine/threonine-protein kinase MRCK beta (Homo sapiens) (UniProt Q9Y5S2); test: Inhibition of MRCKB at 3 uM
# [17] = target: Serine/threonine-protein kinase N2 (Homo sapiens) (UniProt Q16513); test: Inhibition of PKN2 at 3 uM
# Serine/threonine-protein kinase N2 (Homo sapiens), sequence (Q16513 whole entry, looked up): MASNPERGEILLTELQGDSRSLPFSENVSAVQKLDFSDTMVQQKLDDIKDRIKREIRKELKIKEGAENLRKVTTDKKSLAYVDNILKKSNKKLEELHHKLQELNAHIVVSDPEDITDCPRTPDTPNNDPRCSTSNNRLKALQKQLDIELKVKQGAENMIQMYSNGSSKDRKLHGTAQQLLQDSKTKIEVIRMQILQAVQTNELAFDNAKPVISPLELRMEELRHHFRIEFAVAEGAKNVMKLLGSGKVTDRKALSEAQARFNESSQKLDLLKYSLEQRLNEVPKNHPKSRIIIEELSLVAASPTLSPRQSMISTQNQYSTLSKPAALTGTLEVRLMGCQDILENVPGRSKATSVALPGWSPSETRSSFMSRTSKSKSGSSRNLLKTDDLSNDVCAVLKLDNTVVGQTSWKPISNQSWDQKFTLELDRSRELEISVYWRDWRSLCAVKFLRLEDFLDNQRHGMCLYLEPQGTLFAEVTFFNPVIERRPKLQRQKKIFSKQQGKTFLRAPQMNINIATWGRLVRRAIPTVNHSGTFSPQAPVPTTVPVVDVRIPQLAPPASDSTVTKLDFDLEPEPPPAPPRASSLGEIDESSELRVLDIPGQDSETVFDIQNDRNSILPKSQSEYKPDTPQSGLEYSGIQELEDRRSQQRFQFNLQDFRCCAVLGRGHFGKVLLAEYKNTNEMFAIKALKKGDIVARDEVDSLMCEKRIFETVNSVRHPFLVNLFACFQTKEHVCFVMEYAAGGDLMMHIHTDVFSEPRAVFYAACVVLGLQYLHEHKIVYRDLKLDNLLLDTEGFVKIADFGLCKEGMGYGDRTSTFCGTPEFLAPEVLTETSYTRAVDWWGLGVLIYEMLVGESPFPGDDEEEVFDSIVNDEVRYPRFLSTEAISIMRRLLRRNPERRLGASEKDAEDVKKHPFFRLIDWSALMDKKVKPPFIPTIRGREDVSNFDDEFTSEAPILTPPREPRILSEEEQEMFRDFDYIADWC
# [18] = target: Protein kinase C delta type (Homo sapiens) (UniProt Q05655); test: Inhibition of PRKCD at 3 uM
# [19] = target: cGMP-dependent protein kinase 2 (Homo sapiens) (UniProt Q13237); test: Inhibition of PRKG2 at 3 uM
# cGMP-dependent protein kinase 2 (Homo sapiens), sequence (Q13237 whole entry): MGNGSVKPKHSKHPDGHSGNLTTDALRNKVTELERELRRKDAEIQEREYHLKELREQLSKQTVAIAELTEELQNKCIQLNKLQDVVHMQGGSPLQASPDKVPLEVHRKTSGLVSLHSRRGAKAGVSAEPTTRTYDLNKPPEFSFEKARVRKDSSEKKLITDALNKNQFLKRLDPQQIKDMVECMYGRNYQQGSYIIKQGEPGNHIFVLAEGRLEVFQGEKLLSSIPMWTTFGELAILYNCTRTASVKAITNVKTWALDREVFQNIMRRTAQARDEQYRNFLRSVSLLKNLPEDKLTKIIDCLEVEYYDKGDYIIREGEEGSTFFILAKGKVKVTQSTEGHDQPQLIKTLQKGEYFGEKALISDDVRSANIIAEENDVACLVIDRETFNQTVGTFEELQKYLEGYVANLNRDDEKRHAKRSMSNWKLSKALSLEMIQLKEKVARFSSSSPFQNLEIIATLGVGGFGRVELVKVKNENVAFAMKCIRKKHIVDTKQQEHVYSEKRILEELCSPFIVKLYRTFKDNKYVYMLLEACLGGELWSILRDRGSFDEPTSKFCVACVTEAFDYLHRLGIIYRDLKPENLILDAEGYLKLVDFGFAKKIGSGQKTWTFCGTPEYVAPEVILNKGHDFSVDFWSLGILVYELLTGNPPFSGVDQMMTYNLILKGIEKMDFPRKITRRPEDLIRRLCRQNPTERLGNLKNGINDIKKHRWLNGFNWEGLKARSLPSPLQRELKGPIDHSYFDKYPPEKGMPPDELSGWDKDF
# [20] = target: cAMP-dependent protein kinase catalytic subunit PRKX (Homo sapiens) (UniProt P51817); test: Inhibition of PRKX at 3 uM
# cAMP-dependent protein kinase catalytic subunit PRKX (Homo sapiens), sequence (P51817 whole entry): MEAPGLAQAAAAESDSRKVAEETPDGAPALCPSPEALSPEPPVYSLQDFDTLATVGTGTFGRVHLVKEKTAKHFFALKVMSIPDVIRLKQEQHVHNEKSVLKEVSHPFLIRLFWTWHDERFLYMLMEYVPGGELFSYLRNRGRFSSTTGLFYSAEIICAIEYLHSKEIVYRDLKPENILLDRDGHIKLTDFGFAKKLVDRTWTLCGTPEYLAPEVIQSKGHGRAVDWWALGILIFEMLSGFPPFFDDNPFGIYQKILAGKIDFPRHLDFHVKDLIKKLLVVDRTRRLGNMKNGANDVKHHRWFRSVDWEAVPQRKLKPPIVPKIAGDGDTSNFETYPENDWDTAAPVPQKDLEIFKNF
# [21] = target: Protein-tyrosine kinase 2-beta (Homo sapiens) (UniProt Q14289); test: Inhibition of PTK2B at 3 uM
# [22] = target: Serine/threonine-protein kinase RIO1 (Homo sapiens) (UniProt Q9BRS2); test: Inhibition of RIOK1 at 3 uM
# [23] = system: Phosphatidylinositol 4,5-bisphosphate 3-kinase catalytic subunit alpha isoform (Homo sapiens), P42336 [E545K]; test: Inhibition of PIK3CA E545K mutant at 3 uM
# [24] = target: CYP3A4 (Homo sapiens, UniProt P08684); test: Inhibition of human CYP3A4 at 10 uM; assay type: ADME
# [25] = target: T1, CYP1A2 (Homo sapiens, UniProt P05177); test: Inhibition of human CYP1A2 at 10 uM; assay type: ADME
# T1 sequence (P05177 whole entry): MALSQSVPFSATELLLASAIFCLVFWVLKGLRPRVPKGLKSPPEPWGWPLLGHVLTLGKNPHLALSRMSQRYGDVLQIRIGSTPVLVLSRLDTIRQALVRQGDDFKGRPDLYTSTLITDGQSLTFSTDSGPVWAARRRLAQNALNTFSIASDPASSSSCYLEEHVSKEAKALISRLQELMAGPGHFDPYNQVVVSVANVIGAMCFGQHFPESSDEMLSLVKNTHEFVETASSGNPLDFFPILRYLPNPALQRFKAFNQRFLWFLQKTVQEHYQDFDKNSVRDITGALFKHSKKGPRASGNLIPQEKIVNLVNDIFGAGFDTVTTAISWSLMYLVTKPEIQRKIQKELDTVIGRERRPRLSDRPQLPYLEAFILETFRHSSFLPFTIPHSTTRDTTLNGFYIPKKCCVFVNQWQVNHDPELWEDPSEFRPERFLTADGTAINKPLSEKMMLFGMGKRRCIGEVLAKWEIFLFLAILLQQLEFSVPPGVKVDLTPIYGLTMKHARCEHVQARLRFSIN
# [26] = target: RAC-alpha serine/threonine-protein kinase (Homo sapiens, UniProt P31749); test: Inhibition of AKT1 after 55 mins
# [27] = target: Endothelin-1 receptor (Homo sapiens) (UniProt P25101); test: Inhibition of human endothelin ETA receptor at 3 uM
# Outline: (§2)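 Counter-screen binding/enzyme panel at single 3 μM, n=2; results as percent inhibition. Species per target as listed (rat NMDA, GABAA sites; human receptors, transporters; rabbit ACE).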
# [28] = target: Delta-type opioid receptor (Homo sapiens) (UniProt P41143); test: Inhibition of human delta opioid receptor at 3 uM; outline: as §2
# [29] = target: Cyclin-dependent kinase 3 (Homo sapiens) (UniProt Q00526); test: Inhibition of CDK3 at 3 uM
# [30] = target: Atypical kinase COQ8B, mitochondrial (Homo sapiens) (UniProt Q96D53); test: Inhibition of ADCK4 at 3 uM
# [31] = target: ALK tyrosine kinase receptor (Homo sapiens) (UniProt Q9UM73); test: Inhibition of ALK at 3 uM
# [32] = target: Bone morphogenetic protein receptor type-1B (Homo sapiens) (UniProt O00238); test: Inhibition of BMPR1B at 3 uM
# Bone morphogenetic protein receptor type-1B (Homo sapiens), sequence (O00238 whole entry): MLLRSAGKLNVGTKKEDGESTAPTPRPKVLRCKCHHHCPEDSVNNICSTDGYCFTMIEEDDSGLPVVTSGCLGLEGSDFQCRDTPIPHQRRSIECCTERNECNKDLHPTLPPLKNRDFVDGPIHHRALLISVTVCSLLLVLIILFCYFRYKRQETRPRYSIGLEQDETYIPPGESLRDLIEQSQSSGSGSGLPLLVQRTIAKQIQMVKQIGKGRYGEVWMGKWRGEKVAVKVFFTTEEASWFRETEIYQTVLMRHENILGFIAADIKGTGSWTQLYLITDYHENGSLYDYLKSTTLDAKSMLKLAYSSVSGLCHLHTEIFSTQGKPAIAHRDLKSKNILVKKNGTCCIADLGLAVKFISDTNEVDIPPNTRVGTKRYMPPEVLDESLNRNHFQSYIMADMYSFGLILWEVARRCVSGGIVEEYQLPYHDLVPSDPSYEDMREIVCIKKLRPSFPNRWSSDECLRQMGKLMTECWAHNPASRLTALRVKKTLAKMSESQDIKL
# [33] = target: Substance-P receptor (Homo sapiens) (UniProt P25103); test: Inhibition of human NK1 receptor at 3 uM; outline: as §2
# [34] = target: Serine/threonine-protein kinase DCLK2 (Homo sapiens) (UniProt Q8N568); test: Inhibition of DCAMKL2 at 3 uM
# [35] = target: Calcium/calmodulin-dependent protein kinase type II subunit gamma (Homo sapiens) (UniProt Q13555); test: Inhibition of CAMK2G at 3 uM
# [36] = target: Ephrin type-A receptor 5 (Homo sapiens) (UniProt P54756); test: Inhibition of EPHA5 at 3 uM; outline: as §1
# [37] = target: Mitogen-activated protein kinase 1 (Homo sapiens) (UniProt P28482); test: Inhibition of ERK2 at 3 uM; outline: as §1
# [38] = species: Rattus norvegicus; details: 3 uM
# [39] = species: Rattus norvegicus; details: 3 uM; remark: listed apart in the source
# SRSF protein kinase 3 (Homo sapiens), sequence (Q9UPE1 whole entry): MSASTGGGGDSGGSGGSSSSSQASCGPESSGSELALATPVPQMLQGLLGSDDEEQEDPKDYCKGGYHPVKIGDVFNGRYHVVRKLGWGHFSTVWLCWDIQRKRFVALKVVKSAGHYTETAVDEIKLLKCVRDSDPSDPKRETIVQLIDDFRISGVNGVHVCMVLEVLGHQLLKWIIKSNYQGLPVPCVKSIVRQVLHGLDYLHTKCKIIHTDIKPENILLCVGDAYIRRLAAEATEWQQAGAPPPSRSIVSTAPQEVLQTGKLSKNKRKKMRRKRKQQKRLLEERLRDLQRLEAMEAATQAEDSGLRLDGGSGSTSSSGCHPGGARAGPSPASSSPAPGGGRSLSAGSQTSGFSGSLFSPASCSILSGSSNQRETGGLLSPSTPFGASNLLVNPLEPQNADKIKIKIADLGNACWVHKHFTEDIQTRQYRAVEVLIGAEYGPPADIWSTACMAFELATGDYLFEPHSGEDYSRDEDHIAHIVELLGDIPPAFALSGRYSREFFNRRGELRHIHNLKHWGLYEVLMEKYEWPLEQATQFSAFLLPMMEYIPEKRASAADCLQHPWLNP
compound,measurement,setting,value
CN(C)CCOc1cc(-c2cn[nH]c2)ccc1NC(=O)C1COc2ccccc2O1 (centres undefined) [SR-3677],inhibition,[1],< 10%
same,inhibition,[2],< 10%
same,inhibition,[3],< 10%
same,inhibition,[4],< 10%
same,inhibition,[5],< 10%
same,inhibition,[6],< 10%
same,inhibition,[7],< 10%
same,inhibition,[8],< 10%
same,inhibition,[9],< 10%
same,inhibition,[10],< 10%
same,inhibition,[11],< 10%
same,inhibition,[12],< 10%
same,inhibition,[13],< 10%
same,inhibition,[14],< 10%
same,inhibition,[15],< 10%
same,inhibition,[16],< 10%
same,inhibition,[17],< 10%
same,inhibition,[18],< 10%
same,inhibition,[19],< 10%
same,inhibition,[20],< 10%
same,inhibition,[21],< 10%
same,inhibition,[22],< 10%
same,inhibition,[23],< 10%
same,inhibition at 10 µM,[24],0%
same,inhibition at 10 µM,[25],46%
same,IC50,[26],7.49 µM
same,inhibition,[27],1%
same,inhibition,[28],-9%
same,inhibition,[29],< 10%
same,inhibition,[30],< 10%
same,inhibition,[31],< 10%
same,inhibition,[32],< 10%
same,inhibition,[33],-6%
same,inhibition,[34],< 10%
same,inhibition,[35],< 10%
same,inhibition,[36],< 10%
same,inhibition,[37],< 10%
same,inhibition,[38],47%
same,inhibition,[39],-4%
